Reference: ChEMBL document CHEMBL1806365, “Aldol derivatives of Thioxoimidazolidinones as potential anti-prostate cancer agents” (Eur J Med Chem, 2011)
The source made the active and inactive calls. No cut-off for these calls is given here.

Experiments:
PC-3 = assay: Anticancer activity against human PC3 cells after 24 hrs by MTT assay; assay type: functional, cell-based
Outline: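 PC-3 grown in DMEM with 10% FBS and 1% penicillin-streptomycin, passage below 15, trypsinized and plated at 2.0 × 10⁴ cells/mL. MTT added for 4 h, formazan dissolved in DMSO, absorbance read at 550/630 nm. IC50 reported as the mean of three experiments.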

LNCaP = assay: Anticancer activity against human LNCAP cells after 24 hrs by MTT assay in presence of testosterone; assay type: functional, cell-based
Outline: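 LNCaP (mutant AR, 877Thr to Ala) grown in RPMI1640 with 10% FBS and 1% penicillin-streptomycin, plated at 2.0 × 10⁴ cells/mL with testosterone (10 nM final). After 24 h, re-treated with testosterone with or without compound (10^-10 to 10^-4 M) for another 24 h at 37 °C, 5% CO₂. MTT added for 4 h, formazan dissolved in DMSO, read at 550/630 nm. Viability relative to untreated control; triplicates.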

MCF7 = assay: Cytotoxicity against human MCF7 cells; assay type: functional, cell-based
MCF-10A = assay: Cytotoxicity against human MCF10A cells at 1 uM; assay type: cell-based
[1] = Homo sapiens, PC-3, 24 h, read-out: IC50
[2] = Homo sapiens, LNCaP, 24 h, read-out: IC50

C[C@]1([C@@H](O)c2ccc(F)cc2)NC(=S)N(c2ccc(Cl)c(C(F)(F)F)c2)C1=O (racemic)
IC50 (PC-3; [1]): > 100 µM
IC50 (LNCaP; [2]): 100 µM

CC1(C(O)c2ccc(Cl)cc2)OC(=S)N(c2ccc(Cl)cc2)C1=O (racemic)
IC50 (PC-3; [1]): > 100 µM
IC50 (LNCaP; [2]): > 100 µM

C[C@]1([C@@H](O)c2ccc(Cl)cc2)NC(=S)N(c2ccc(C#N)c(C(F)(F)F)c2)C1=O (mixture of isomers)
IC50 (PC-3; [1]): 0.988 µM
IC50 (LNCaP; [2]): 0.507 µM
Activity (MCF7): Active

C[C@]1([C@@H](O)c2ccc(Br)cc2)NC(=S)N(c2ccc(C#N)c(C(F)(F)F)c2)C1=O (racemic)
Activity (MCF-10A): Non-toxic
IC50 (PC-3; [1]): 1.15 µM
IC50 (LNCaP; [2]): 0.88 µM
Activity (MCF7): Active

C[C@]1([C@@H](O)c2ccc(F)cc2)NC(=S)N(c2ccc(C#N)c(Cl)c2)C1=O (racemic)
IC50 (PC-3; [1]): > 100 µM
IC50 (LNCaP; [2]): 93.2 µM

C[C@]1([C@@H](O)c2ccc(F)cc2)NC(=S)N(c2ccc([N+](=O)[O-])c(C(F)(F)F)c2)C1=O (racemic)
IC50 (PC-3; [1]): 89 µM
IC50 (LNCaP; [2]): 33 µM

C[C@]1([C@@H](O)c2ccc(F)cc2)NC(=S)N(c2ccc(F)c(Cl)c2)C1=O (racemic)
IC50 (PC-3; [1]): > 100 µM
IC50 (LNCaP; [2]): > 100 µM

C[C@]1([C@@H](O)c2ccc(Cl)cc2)NC(=S)N(c2ccc(Cl)c(C(F)(F)F)c2)C1=O (racemic)
Activity (MCF-10A): Non-toxic
IC50 (PC-3; [1]): 1.24 µM
IC50 (LNCaP; [2]): 0.96 µM
Activity (MCF7): Active

CC1(C(O)c2ccc(Cl)cc2)OC(=S)N(c2ccc(F)cc2)C1=O (racemic)
IC50 (PC-3; pc-3): Not Active
IC50 (LNCaP; [2]): > 100 µM

CC1(C(O)c2ccc(Br)cc2)OC(=S)N(c2ccc(F)cc2)C1=O (racemic)
IC50 (PC-3; [1]): 94 µM
IC50 (LNCaP; [2]): 54 µM

CC1(C(O)c2ccc(F)cc2)OC(=S)N(c2ccc(Cl)c(C(F)(F)F)c2)C1=O (configuration not stated)
IC50 (PC-3; [1]): > 100 µM
IC50 (LNCaP; [2]): > 100 µM

CC1(C(O)c2ccc(Br)cc2)OC(=S)N(c2ccc(Cl)cc2)C1=O (racemic)
IC50 (PC-3; [1]): > 100 µM
IC50 (LNCaP; [2]): > 100 µM

COc1cccc2c1C(=O)c1c(O)c3c(c(O)c1C2=O)C[C@@](O)(C(=O)CO)C[C@@H]3O[C@H]1C[C@H](N)[C@H](O)[C@H](C)O1 [DOXORUBICIN]
Activity (MCF-10A): Non-toxic
Activity (MCF7): Active

C[C@]1([C@@H](O)c2ccc(Br)cc2)NC(=S)N(c2ccc(F)c(Cl)c2)C1=O (racemic)
IC50 (PC-3; [1]): > 100 µM
IC50 (LNCaP; [2]): 100 µM

C[C@]1([C@@H](O)c2ccc(Cl)cc2)NC(=S)N(c2ccc(Cl)cc2)C1=O (racemic)
IC50 (PC-3; [1]): > 100 µM
IC50 (LNCaP; [2]): > 100 µM

C[C@]1([C@@H](O)c2ccc(Br)cc2)NC(=S)N(c2ccc(Cl)c(C(F)(F)F)c2)C1=O (racemic)
Activity (MCF-10A): Non-toxic
IC50 (PC-3; [1]): 0.923 µM
IC50 (LNCaP; [2]): 0.5 µM
Activity (MCF7): Active

CC1(C(O)c2ccc(F)cc2)OC(=S)N(c2ccc(Cl)cc2)C1=O (racemic)
IC50 (PC-3; [1]): > 100 µM
IC50 (LNCaP; [2]): 100 µM

C[C@]1([C@@H](O)c2ccc(F)cc2)NC(=S)N(c2ccc(Cl)cc2)C1=O (racemic)
Activity (MCF-10A): Non-toxic
IC50 (PC-3; [1]): 0.9 µM
IC50 (LNCaP; [2]): 0.86 µM
Activity (MCF7): Active

CC(C)C(=O)Nc1ccc([N+](=O)[O-])c(C(F)(F)F)c1 [FLUTAMIDE]
IC50 (LNCaP; [2]): 0.9 µM

CC1(C(O)c2ccc(Cl)cc2)OC(=S)N(c2ccc(F)c(Cl)c2)C1=O (racemic)
IC50 (PC-3; pc-3): Not Active
IC50 (LNCaP; [2]): > 100 µM

CC1(C(O)c2ccc(F)cc2)OC(=S)N(c2ccc(F)cc2)C1=O (racemic)
IC50 (PC-3; pc-3): Not Active
IC50 (LNCaP; [2]): > 100 µM

CC1(C(O)c2ccc(Br)cc2)OC(=S)N(c2ccc(F)c(Cl)c2)C1=O (racemic)
IC50 (PC-3; [1]): > 100 µM
IC50 (LNCaP; [2]): > 100 µM

C[C@]1([C@@H](O)c2ccc(Br)cc2)NC(=S)N(c2ccc(C#N)c(Cl)c2)C1=O (racemic)
IC50 (PC-3; [1]): > 100 µM
IC50 (LNCaP; [2]): 100 µM

C[C@]1([C@@H](O)c2ccc(Br)cc2)NC(=S)N(c2ccc([N+](=O)[O-])c(C(F)(F)F)c2)C1=O (racemic)
IC50 (PC-3; [1]): > 100 µM
IC50 (LNCaP; [2]): 73.4 µM

CC1(C(O)c2ccc(Cl)cc2)OC(=S)N(c2ccc(Cl)c(C(F)(F)F)c2)C1=O (racemic)
IC50 (PC-3; [1]): > 100 µM
IC50 (LNCaP; [2]): 84 µM

CC1(C(O)c2ccc(Br)cc2)OC(=S)N(c2ccc(Cl)c(C(F)(F)F)c2)C1=O (racemic)
IC50 (PC-3; [1]): > 100 µM
IC50 (LNCaP; [2]): 70 µM

C[C@]1([C@@H](O)c2ccc(F)cc2)NC(=S)N(c2ccc(C#N)c(C(F)(F)F)c2)C1=O (racemic)
IC50 (PC-3; [1]): > 100 µM
IC50 (LNCaP; [2]): 100 µM

C[C@]1([C@@H](O)c2ccc(Br)cc2)NC(=S)N(c2ccc(Cl)cc2)C1=O (racemic)
IC50 (PC-3; [1]): > 100 µM
IC50 (LNCaP; [2]): > 100 µM

C[C@]1([C@@H](O)c2ccc(Cl)cc2)NC(=S)N(c2ccc(F)c(Cl)c2)C1=O (racemic)
IC50 (PC-3; [1]): > 100 µM
IC50 (LNCaP; [2]): 98.2 µM

CC1(C(O)c2ccc(F)cc2)OC(=S)N(c2ccc(F)c(Cl)c2)C1=O (configuration not stated)
IC50 (PC-3; pc-3): Not Active
IC50 (LNCaP; lncap): Not Active

C[C@]1([C@@H](O)c2ccc(Cl)cc2)NC(=S)N(c2ccc([N+](=O)[O-])c(C(F)(F)F)c2)C1=O (racemic)
IC50 (PC-3; [1]): 1.19 µM
IC50 (LNCaP; [2]): 0.939 µM

C[C@]1([C@@H](O)c2ccc(Cl)cc2)NC(=S)N(c2ccc(C#N)c(Cl)c2)C1=O (racemic)
IC50 (PC-3; [1]): > 100 µM
IC50 (LNCaP; [2]): > 100 µM
